From ChEMBL document CHEMBL2046332, “Substrate analog studies of the ω-regiospecificity of Mycobacterium tuberculosis cholesterol metabolizing cytochrome P450 enzymes CYP124A1, CYP125A1 and CYP142A1” (Bioorg Med Chem, 2012) come the findings set out here.

Data set [1] concerns Mycobacterium tuberculosis. The experiment in a line: Binding affinity to Mycobacterium tuberculosis CYP124A1 assessed as type 1 binding mode at 0.05 to 0.2 uM by UV-visible spectrophotometry. Summed up: (§1)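 Spectral titration of each P450 with steroid solubilised in methyl β-cyclodextrin. Ligand-induced low-spin/high-spin shifts were followed in the Soret region and at ~650 nm to assign binding type. Absolute spectra of the P450–steroid complexes were also examined.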

In data set [2] the target is T1, Steroid C26-monooxygenase (Mycobacterium tuberculosis, UniProt P9WPP1).
T1 sequence (P9WPP1 whole entry): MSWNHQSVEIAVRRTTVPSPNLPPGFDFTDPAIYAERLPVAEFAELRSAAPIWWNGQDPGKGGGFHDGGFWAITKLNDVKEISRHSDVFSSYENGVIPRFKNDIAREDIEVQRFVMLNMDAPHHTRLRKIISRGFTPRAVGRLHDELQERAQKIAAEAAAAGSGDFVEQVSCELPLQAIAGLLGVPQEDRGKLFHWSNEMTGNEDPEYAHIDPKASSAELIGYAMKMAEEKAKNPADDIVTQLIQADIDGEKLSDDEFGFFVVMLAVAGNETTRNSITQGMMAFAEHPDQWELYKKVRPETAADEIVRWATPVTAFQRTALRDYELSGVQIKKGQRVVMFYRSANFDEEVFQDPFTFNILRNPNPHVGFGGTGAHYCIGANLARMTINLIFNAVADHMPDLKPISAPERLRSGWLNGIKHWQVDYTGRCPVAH
The experiment in a line: Binding affinity to Mycobacterium tuberculosis CYP125A1 assessed as type 1 binding mode at 0.05 to 0.2 uM by UV-visible spectrophotometry. Summed up: as §1

Data set [3] relates to Mycobacterium tuberculosis. The experiment in a line: Binding affinity to Mycobacterium tuberculosis CYP142A1 assessed as type 1 binding mode at 0.05 to 0.2 uM by UV-visible spectrophotometry. Summed up:
as §1

Data set [4] relates to Mycobacterium tuberculosis. As to the kind of experiment: Activity of Mycobacterium tuberculosis CYP124A1 assessed as apparent turnover number at 50 uM incubated for 1 hr at 25 degC by GC-MS method. The procedure, abridged:
(§2)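 Each P450 (250 nM) was incubated with 50 μM substrate, 5 μg catalase, 50 μg/mL ferredoxin, 0.16 U/mL ferredoxin-NADP+ reductase, and an NADPH-regenerating system (1 mM glucose-6-phosphate, 2.4 U/mL G6P dehydrogenase, 5 mM MgCl2, 800 μM NADP+). Buffer was 50 mM potassium phosphate pH 7.5, 25 °C, 1 h. Quenched with HCl, extracted into hexanes, TMS-derivatised, GC-MS. Controls lacked P450 or NADPH.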

Data set [5] deals with T1, Steroid C26-monooxygenase. The experiment in a line: Activity of Mycobacterium tuberculosis CYP125A1 assessed as apparent turnover number at 50 uM incubated for 1 hr at 25 degC by GC-MS method. Summed up:
as §2

The subject of data set [6] is Mycobacterium tuberculosis. As to the kind of experiment: Activity of Mycobacterium tuberculosis CYP142A1 assessed as apparent turnover number at 50 uM incubated for 1 hr at 25 degC by GC-MS method. Summed up:
as §2

The subject of data set [7] is Mycobacterium tuberculosis. As to the kind of experiment: Activity of Mycobacterium tuberculosis CYP124A1 assessed as relative apparent turnover number at 50 uM incubated for 1 hr at 25 degC by GC-MS method relative to cholesterol.
In data set [8] the target is T1, Steroid C26-monooxygenase. As to the kind of experiment: Activity of Mycobacterium tuberculosis CYP125A1 assessed as relative apparent turnover number at 50 uM incubated for 1 hr at 25 degC by GC-MS method relative to cholesterol.
The test system of data set [9] is Mycobacterium tuberculosis. As to the kind of experiment: Activity of Mycobacterium tuberculosis CYP142A1 assessed as relative apparent turnover number at 50 uM incubated for 1 hr at 25 degC by GC-MS method relative to cholesterol.
For data set [10], the system named is Mycobacterium tuberculosis. The experiment in a line: Time dependent inhibition of Mycobacterium tuberculosis CYP124A1 at 50 uM incubated up to 3 hrs by HPLC. Summed up:
(§3)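 P450 (5 μM) was pre-incubated with 50 μM test sterol in 50 mM potassium phosphate pH 7.5 with ferredoxin, reductase, catalase and NADPH-regenerating system. Controls received MβCD vehicle only. Aliquots taken over time were diluted twenty-fold into buffer with 50 μM cholest-4-en-3-one, spinach ferredoxin, reductase and 1 mM NADPH, run 10 min at 25 °C, and analysed by HPLC. Residual activity = % of control.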

For data set [11], the system named is Mycobacterium tuberculosis. As to the kind of experiment: Time dependent inhibition of Mycobacterium tuberculosis CYP142A1 at 50 uM incubated up to 3 hrs by HPLC. Summed up: as §3
Data set [12] is described as follows: Binding affinity to Mycobacterium tuberculosis CYP124A1 by UV-visible spectrophotometry. The conditions noted are these: read-out: Kd(app). Summed up: as §1
The target of data set [13] is T1, Steroid C26-monooxygenase. As to the kind of experiment: Binding affinity to Mycobacterium tuberculosis CYP125A1 by UV-visible spectrophotometry. To be noted: read-out: Kd(app). Summed up: as §1
The target in data set [14] is T1, Steroid C26-monooxygenase. As to the kind of experiment: Binding affinity to Mycobacterium tuberculosis CYP125A1 assessed as type 1a binding mode at > 0.05 to 0.2 uM by UV-visible spectrophotometry. Summed up:
as §1

Data set [15] can be described thus: Binding affinity to Mycobacterium tuberculosis CYP142A1 by UV-visible spectrophotometry. The conditions noted are these: read-out: Kd(app). Summed up: as §1
The subject of data set [16] is Mycobacterium tuberculosis. The experiment in a line: Binding affinity to Mycobacterium tuberculosis CYP124A1 assessed as type 1a binding mode at > 0.05 to 0.2 uM by UV-visible spectrophotometry. The procedure, abridged:
as §1

Activity calls are given as the source filed them. The calls are words filed in the database; no cut-off is given here.

Take `C=CCCC[C@@H](C)[C@H]1CC[C@H]2[C@@H]3CC=C4C[C@@H](O)CC[C@]4(C)[C@H]3CC[C@]12C`: the outcome in data set [1] and in data set [3] was Active. The Activity entry in data set [2] is “Active”; in [7], 1.9%; in data set [8], 8%; in [9] it was 6.7%. Moreover, the values for the Kcat(app) in data set [4], in data set [5] and in [6] were 0.0005 s⁻¹, 0.0367 s⁻¹ and 0.0183 s⁻¹, respectively. Besides, the inhibition entry in [10] and in data set [11] was “inactive” each time.
Take `C=C(C)CCC[C@@H](C)[C@H]1CC[C@H]2[C@@H]3CC=C4C[C@@H](O)CC[C@]4(C)[C@H]3CC[C@]12C`: the Kd in data set [12] is 150 nM; in data set [13], 250 nM. Moreover, the result in [1] and in [3] was Active. The Activity result in data set [14] was “Active”; in data set [7] it was 26.2%; in data set [8] it was 37%; in data set [9] it was 6.7%. For the same molecule, the Kcat(app) in [4] was determined as 0.00667 s⁻¹; in [5] it was 0.178 s⁻¹; in data set [6] it was 0.0183 s⁻¹.
In the case of `CC=C(C)CCC[C@@H](C)[C@H]1CC[C@H]2[C@@H]3CC=C4C[C@@H](O)CC[C@]4(C)[C@H]3CC[C@]12C` (mixture of isomers), the Kd in [13] was found to be 450 nM; in data set [15], 160 nM. Moreover, the outcome in data set [1], in data set [3] and in data set [16] was Active. Further, the results for the Activity result in data set [2], in data set [7] and in [8] were “Active”, 22.4% and 29.9%, respectively. The figures for the Kcat(app) in data set [4] and in data set [5] were 0.005 s⁻¹ and 0.135 s⁻¹, respectively.
